{
  "source": "ChEMBL document CHEMBL1154063",
  "about": "“Facile synthesis and in vitro properties of 1-alkyl- and 1-alkyl-N-propargyl-1,2,3,4-tetrahydroisoquinoline derivatives on PC12 cells” (Eur J Med Chem, 2009)",
  "key": {"[1]": {"target": "T1, Amine oxidase [flavin-containing] B (Homo sapiens, UniProt P27338)", "T1 sequence (P27338 whole entry)": "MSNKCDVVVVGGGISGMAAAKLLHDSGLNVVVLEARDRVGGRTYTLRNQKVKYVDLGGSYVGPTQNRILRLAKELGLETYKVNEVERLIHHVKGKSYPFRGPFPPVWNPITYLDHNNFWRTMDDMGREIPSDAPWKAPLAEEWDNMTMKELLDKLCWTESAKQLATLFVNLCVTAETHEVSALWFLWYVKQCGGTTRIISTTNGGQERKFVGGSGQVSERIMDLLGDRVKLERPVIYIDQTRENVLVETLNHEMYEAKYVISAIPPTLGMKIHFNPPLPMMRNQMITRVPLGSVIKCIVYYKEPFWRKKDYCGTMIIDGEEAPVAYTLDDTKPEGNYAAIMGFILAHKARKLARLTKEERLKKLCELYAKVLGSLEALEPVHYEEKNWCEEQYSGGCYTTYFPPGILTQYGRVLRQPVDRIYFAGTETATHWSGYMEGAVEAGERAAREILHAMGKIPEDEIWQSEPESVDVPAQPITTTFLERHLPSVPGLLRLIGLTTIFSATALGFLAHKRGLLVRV", "assay": "Inhibition of MAOB at 100 nM after 60 mins using benylamine as substrate relative to control", "design": "scale not given: the % may be the effect or the level left", "details": "1 h"}, "[2]": {"target": "T1, Amine oxidase [flavin-containing] B", "assay": "Inhibition of MAOB at 100 nM after 60 mins using tyramine as substrate relative to control", "design": "scale not given: the % may be the effect or the level left", "details": "1 h"}, "[3]": {"target": "T2, Amine oxidase [flavin-containing] A (Homo sapiens, UniProt P21397)", "T2 sequence (P21397 whole entry)": "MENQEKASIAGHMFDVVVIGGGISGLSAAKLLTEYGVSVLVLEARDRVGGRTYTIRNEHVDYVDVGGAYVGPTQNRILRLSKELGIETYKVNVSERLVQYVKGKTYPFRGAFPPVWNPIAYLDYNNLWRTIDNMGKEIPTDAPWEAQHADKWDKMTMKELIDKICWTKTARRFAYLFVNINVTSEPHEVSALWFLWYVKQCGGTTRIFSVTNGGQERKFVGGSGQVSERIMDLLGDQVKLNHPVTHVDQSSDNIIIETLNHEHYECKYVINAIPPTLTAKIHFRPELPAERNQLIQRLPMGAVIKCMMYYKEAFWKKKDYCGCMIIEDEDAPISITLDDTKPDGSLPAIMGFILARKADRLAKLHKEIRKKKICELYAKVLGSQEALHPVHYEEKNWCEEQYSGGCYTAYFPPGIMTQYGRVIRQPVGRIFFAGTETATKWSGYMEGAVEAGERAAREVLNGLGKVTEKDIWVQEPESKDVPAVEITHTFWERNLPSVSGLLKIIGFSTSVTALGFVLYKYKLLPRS", "assay": "Inhibition of MAOA at 100 nM after 60 mins using tyramine as substrate relative to control", "design": "scale not given: the % may be the effect or the level left", "details": "1 h", "method_in_brief": "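MAO-A enzyme (10 µg/mL) incubated with 0.5 mM tyramine and 100 nM compound for 60 min at 37 °C. H2O2 formed was detected with a peroxidase-coupled fluorogenic kit (ex 530/em 590 nm). Activity expressed as % of vehicle control. Means ± S.E., n = 8.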"}, "PC-12 [4]": {"test_system": "PC-12", "assay": "Cytotoxicity against rat PC12 cells assessed as effect on cell viability at 0.5 mM after 48 hrs by tetrazolium/formazan assay", "details": "pc-12, 48 h, 500 µM"}, "PC-12 [5]": {"test_system": "PC-12", "assay": "Cytotoxicity against rat PC12 cells assessed as effect on cell viability at 1 mM after 48 hrs by tetrazolium/formazan assay", "details": "pc-12, 48 h, 1000 µM"}, "PC-12 [6]": {"test_system": "PC-12", "assay": "Cytotoxicity against rat PC12 cells assessed as effect on cell viability at 0.01 mM after 48 hrs by tetrazolium/formazan assay", "type": "cell-based", "details": "pc-12, 48 h, 10 µM", "method_in_brief": "(§1)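 PC12 cells in log growth, seeded at 3×10^5 cells/mL in serum-containing DMEM. After 24 h, medium replaced with the derivative diluted in serum-free DMEM. After 48 h exposure, CCK-8 (WST tetrazolium) added for 4 h at 37 °C. A490 read and viability expressed as % of untreated control. Means ± S.E., n = 3-6. Dunnett test after ANOVA.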"}, "PC-12 [7]": {"test_system": "PC-12", "assay": "Induction of apoptosis in rat PC12 cells assessed as length of migrated cell nucleus at 1 mM after 3 hrs by comet assay", "type": "toxicity, cell-based", "details": "pc-12, 3 h, 1000 µM", "method_in_brief": "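PC12 cells (5×10^5/well in PBS(-)) exposed to 1.0 mM final compound for 3 h at 37 °C. Cells embedded in low-melt agarose, lysed 1 h at 4 °C, then alkaline unwinding 30 min. Electrophoresed at 15 V for 30 min and stained with SYBR Green. 200 cells scored per sample under fluorescence at ×200. Whole comet length measured with an ocular micrometer.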"}, "PC-12 [8]": {"test_system": "PC-12", "assay": "Cytotoxicity against rat PC12 cells assessed as effect on cell viability at 0.05 to 1 mM after 48 hrs by tetrazolium/formazan assay", "type": "cell-based", "details": "pc-12, 48 h, 1000 µM", "method_in_brief": "as §1"}},
  "data": [
    {"smiles": "C#CCN1CCc2ccccc2C1C1CC1", "note": "(stereo unspecified)", "values": [
      {"measurement": "Activity at 0.1 µM", "setting": "[1]", "value": 97.5, "unit": "%"},
      {"measurement": "Activity at 0.1 µM", "setting": "[2]", "value": 98.4, "unit": "%"},
      {"measurement": "Activity at 0.1 µM", "setting": "[3]", "value": 96.2, "unit": "%"}
    ]},
    {"smiles": "CCC1NCCc2ccccc21", "note": "(stereo unspecified)", "values": [
      {"measurement": "Activity", "setting": "PC-12 [4]", "value": "Toxic"},
      {"measurement": "Activity", "setting": "PC-12 [5]", "value": "Toxic"}
    ]},
    {"smiles": "CCCC1NCCc2ccccc21", "note": "(stereo unspecified)", "values": [
      {"measurement": "Activity", "setting": "PC-12 [4]", "value": "Toxic"},
      {"measurement": "Activity", "setting": "PC-12 [5]", "value": "Toxic"}
    ]},
    {"smiles": "c1ccc2c(c1)CCNC2C1CCCC1", "note": "(stereo unspecified)", "values": [
      {"measurement": "Activity", "setting": "PC-12 [4]", "value": "Toxic"},
      {"measurement": "Activity", "setting": "PC-12 [6]", "value": "Non-toxic"}
    ]},
    {"smiles": "c1ccc2c(c1)CCNC2C1CCC1", "note": "(stereo unspecified)", "values": [
      {"measurement": "Activity", "setting": "PC-12 [4]", "value": "Toxic"},
      {"measurement": "Activity", "setting": "PC-12 [6]", "value": "Non-toxic"}
    ]},
    {"smiles": "C#CCN(C)[C@H](C)Cc1ccccc1", "note": "[SELEGILINE]", "values": [
      {"measurement": "Activity at 0.1 µM", "setting": "[3]", "value": 94.2, "unit": "%"}
    ]},
    {"smiles": "CCCCCCC1NCCc2ccccc21", "note": "(stereo unspecified)", "values": [
      {"measurement": "Activity", "setting": "PC-12 [7]", "value": 150, "unit": "um"},
      {"measurement": "Activity", "setting": "PC-12 [4]", "value": "Toxic"},
      {"measurement": "Activity", "setting": "PC-12 [5]", "value": "Toxic"},
      {"measurement": "Activity", "setting": "PC-12 [6]", "value": "Non-toxic"},
      {"measurement": "Activity", "setting": "PC-12 [8]", "value": "Toxic"}
    ]},
    {"smiles": "CCCCC1NCCc2ccccc21", "note": "(stereo unspecified)", "values": [
      {"measurement": "Activity", "setting": "PC-12 [4]", "value": "Toxic"},
      {"measurement": "Activity", "setting": "PC-12 [5]", "value": "Toxic"}
    ]},
    {"smiles": "C[n+]1ccc(-c2ccccc2)cc1.[Cl-]", "values": [
      {"measurement": "Activity", "setting": "PC-12 [7]", "value": 60, "unit": "um"}
    ]},
    {"smiles": "C#CCN1CCc2ccccc2C1C", "note": "(stereo unspecified)", "values": [
      {"measurement": "Activity at 0.1 µM", "setting": "[1]", "value": 99.4, "unit": "%"},
      {"measurement": "Activity at 0.1 µM", "setting": "[2]", "value": 101, "unit": "%"},
      {"measurement": "Activity at 0.1 µM", "setting": "[3]", "value": 97.5, "unit": "%"}
    ]},
    {"smiles": "CCCCCC1NCCc2ccccc21", "note": "(stereo unspecified)", "values": [
      {"measurement": "Activity", "setting": "PC-12 [4]", "value": "Toxic"},
      {"measurement": "Activity", "setting": "PC-12 [5]", "value": "Toxic"}
    ]},
    {"smiles": "c1ccc2c(c1)CCNC2C1CCCCC1", "note": "(stereo unspecified)", "values": [
      {"measurement": "Activity", "setting": "PC-12 [7]", "value": 120, "unit": "um"},
      {"measurement": "Activity", "setting": "PC-12 [4]", "value": "Toxic"},
      {"measurement": "Activity", "setting": "PC-12 [6]", "value": "Non-toxic"},
      {"measurement": "Activity", "setting": "PC-12 [8]", "value": "Toxic"}
    ]},
    {"smiles": "c1ccc2c(c1)CCNC2C1CC1", "note": "(stereo unspecified)", "values": [
      {"measurement": "Activity", "setting": "PC-12 [4]", "value": "Toxic"},
      {"measurement": "Activity", "setting": "PC-12 [6]", "value": "Non-toxic"}
    ]}
  ]
}
